Experimental data published in ChEMBL document CHEMBL2021917, “Isoquinoline derivatives as potent CRTH2 receptor antagonists: synthesis and SAR” (Bioorg Med Chem Lett, 2012).

Legend:
[1] = biological target: T1, Prostaglandin D2 receptor 2 (Homo sapiens, UniProt Q9Y5Y4); test: Displacement of 3H-PGD2 from human CRTH2 receptor expressed in CHO cells; type: cell-based
T1 sequence (Q9Y5Y4 whole entry): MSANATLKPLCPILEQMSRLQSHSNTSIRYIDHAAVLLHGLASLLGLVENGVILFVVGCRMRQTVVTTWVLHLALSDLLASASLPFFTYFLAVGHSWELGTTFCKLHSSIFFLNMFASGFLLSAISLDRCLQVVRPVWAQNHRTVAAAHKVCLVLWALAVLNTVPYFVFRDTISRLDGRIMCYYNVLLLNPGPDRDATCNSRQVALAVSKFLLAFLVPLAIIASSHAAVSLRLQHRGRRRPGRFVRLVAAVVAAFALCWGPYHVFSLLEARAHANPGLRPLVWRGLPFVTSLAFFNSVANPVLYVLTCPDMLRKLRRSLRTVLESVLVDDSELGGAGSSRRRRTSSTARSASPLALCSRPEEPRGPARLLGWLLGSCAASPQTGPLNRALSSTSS
In short: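 Radioligand binding with ³H-PGD₂ on CHO cells stably transfected with human CRTH2. IC50 taken from full 10-point, half-log concentration–response curves, as means of at least two independent experiments.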

[2] = biological target: T1, Prostaglandin D2 receptor 2; test: Antagonist activity at human CRTH2 receptor expressed in human KB8 cells assessed as inhibition of PGD2-induced increase in intracellular Ca2+ concentration; type: functional, cell-based
In short: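 Cells then washed and resuspended in HBSS with 10 mM HEPES pH 7.3 and 1 mM CaCl2 at 2 × 10⁵ cells/100 µl. PGD2-driven Ca²⁺ flux measured.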

[3] = biological target: Prostaglandin G/H synthase 1 (Homo sapiens, UniProt P23219); test: Inhibition of COX-1
Sequence of Prostaglandin G/H synthase 1 (P23219 whole entry): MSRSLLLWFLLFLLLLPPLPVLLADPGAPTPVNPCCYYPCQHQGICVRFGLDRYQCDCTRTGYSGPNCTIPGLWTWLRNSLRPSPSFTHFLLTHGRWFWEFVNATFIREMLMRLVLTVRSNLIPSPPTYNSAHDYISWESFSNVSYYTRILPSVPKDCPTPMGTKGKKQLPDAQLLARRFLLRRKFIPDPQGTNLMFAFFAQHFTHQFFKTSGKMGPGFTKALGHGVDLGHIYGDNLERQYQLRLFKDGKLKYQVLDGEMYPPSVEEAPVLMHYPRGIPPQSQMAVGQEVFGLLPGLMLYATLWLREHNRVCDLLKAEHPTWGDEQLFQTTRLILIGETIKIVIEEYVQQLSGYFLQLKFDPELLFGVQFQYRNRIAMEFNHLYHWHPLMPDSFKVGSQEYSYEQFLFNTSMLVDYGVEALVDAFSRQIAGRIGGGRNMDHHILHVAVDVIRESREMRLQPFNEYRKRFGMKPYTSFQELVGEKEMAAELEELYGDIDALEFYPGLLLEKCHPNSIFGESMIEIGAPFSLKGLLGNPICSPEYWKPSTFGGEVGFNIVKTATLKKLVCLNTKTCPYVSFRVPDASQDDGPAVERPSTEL
In short: (§1)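 Enzyme inhibition assays for COX-1 and COX-2 run by a contract profiling service following the provider's procedures.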

[4] = biological target: T2, Prostaglandin D2 receptor (Homo sapiens, UniProt Q13258); test: Inhibition of DP1 prostanoid receptor
T2 sequence (Q13258 whole entry): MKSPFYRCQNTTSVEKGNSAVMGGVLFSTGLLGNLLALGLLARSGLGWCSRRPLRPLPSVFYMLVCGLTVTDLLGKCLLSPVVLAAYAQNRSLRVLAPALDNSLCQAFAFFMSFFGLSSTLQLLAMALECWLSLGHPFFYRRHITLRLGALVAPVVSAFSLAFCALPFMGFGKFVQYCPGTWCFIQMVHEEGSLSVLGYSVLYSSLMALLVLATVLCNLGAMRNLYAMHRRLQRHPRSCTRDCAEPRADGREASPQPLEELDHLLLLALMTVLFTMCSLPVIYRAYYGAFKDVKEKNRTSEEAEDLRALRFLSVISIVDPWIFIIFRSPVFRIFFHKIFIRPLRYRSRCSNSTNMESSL
In short: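 DP1 binding assay run by a contract profiling service following the provider's procedures.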

[5] = biological target: T3, Prostaglandin G/H synthase 2 (Homo sapiens, UniProt P35354); test: Inhibition of COX-2; in short: as §1
T3 sequence (P35354 whole entry): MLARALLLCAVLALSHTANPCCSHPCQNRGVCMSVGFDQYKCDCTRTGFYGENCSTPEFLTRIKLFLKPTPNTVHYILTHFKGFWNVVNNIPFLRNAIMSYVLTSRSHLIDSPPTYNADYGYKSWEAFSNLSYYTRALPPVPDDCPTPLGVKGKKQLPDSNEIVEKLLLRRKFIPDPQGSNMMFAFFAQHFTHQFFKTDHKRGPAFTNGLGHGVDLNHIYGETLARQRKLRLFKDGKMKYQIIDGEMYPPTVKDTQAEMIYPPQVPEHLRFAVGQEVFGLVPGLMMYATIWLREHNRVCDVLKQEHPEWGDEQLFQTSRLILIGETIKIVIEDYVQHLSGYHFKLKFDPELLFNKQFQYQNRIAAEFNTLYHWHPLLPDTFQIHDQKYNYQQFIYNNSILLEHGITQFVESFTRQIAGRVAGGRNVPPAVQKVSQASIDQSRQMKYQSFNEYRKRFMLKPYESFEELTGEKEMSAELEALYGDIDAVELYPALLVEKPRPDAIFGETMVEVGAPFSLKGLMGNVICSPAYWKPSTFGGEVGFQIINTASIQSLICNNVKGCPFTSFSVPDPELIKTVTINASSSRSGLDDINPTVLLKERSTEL

SMILES	IC50 [1] [nM]	other results
CC(=O)Nc1ccc(C(=O)c2ncc(CC(=O)O)c3ccccc23)cc1	330	
O=C(O)Cc1cnc(C(=O)c2ccc(NC(=O)c3ccccc3)cc2)c2ccccc12	7.9	IC50 [2]: 42 nM
O=C(O)Cc1cnc(C(=O)c2ccc(NC(=O)C3CCCCC3)cc2)c2ccccc12	14	
O=C(O)Cc1cnc(C(=O)c2ccc(NC(=O)c3ccc4ccccc4c3)cc2)c2ccccc12	4	
O=C(O)Cc1cnc(C(=O)c2ccc(NC(=O)c3cc4ccccc4[nH]3)cc2)c2ccccc12	3.2	
O=C(O)Cc1cnc(C(=O)c2ccc(NC(=O)c3ccncc3)cc2)c2ccccc12	83	
O=C(O)Cc1cnc(C(=O)c2ccc(NC(=O)c3ncccn3)cc2)c2ccccc12	290	IC50 [2]: 550 nM
O=C(O)Cc1cnc(C(=O)c2ccc(NC(=O)c3cccc(Cl)c3)cc2)c2ccccc12	3.2	
O=C(O)Cc1cnc(C(=O)c2ccc(NC(=O)c3ccc(Cl)cc3)cc2)c2ccccc12	3.4	
O=C(O)Cc1cnc(C(=O)c2ccc(NC(=O)c3ccccc3Cl)cc2)c2ccccc12	45	
O=C(O)Cc1cnc(C(=O)c2ccc(NC(=O)c3ccc(C(F)(F)F)cc3)cc2)c2ccccc12	4.9	IC50 [2]: 15 nM
COc1ccc(C(=O)Nc2ccc(C(=O)c3ncc(CC(=O)O)c4ccccc34)cc2)cc1	7.3	
O=C(O)Cc1cnc(C(=O)c2ccc(NC(=O)c3ccc(Cl)c(Cl)c3)cc2)c2ccccc12	19	IC50 [3]: > 10000 nM; IC50 [4]: > 1000 nM; IC50 [5]: > 10000 nM
O=C(O)Cc1cnc(C(=O)c2ccc(NC(=O)CCc3ccc(Cl)c(Cl)c3)cc2)c2ccccc12	13	
O=C(O)Cc1cnc(C(=O)c2ccc(NC(=O)/C=C/c3ccc(Cl)c(Cl)c3)cc2)c2ccccc12	4	IC50 [2]: 17 nM
CN(C(=O)c1ccc(Cl)c(Cl)c1)c1ccc(C(=O)c2ncc(CC(=O)O)c3ccccc23)cc1	210	
O=C(O)Cc1cnc(C(=O)c2ccc(NCc3ccc(Cl)c(Cl)c3)cc2)c2ccccc12	6.1	
O=C(O)Cc1cnc(C(=O)c2ccc(NS(=O)(=O)c3ccc(Cl)c(Cl)c3)cc2)c2ccccc12	340	
O=C(O)Cc1cnc(C(=O)c2ccc(OCc3ccc(Cl)c(Cl)c3)cc2)c2ccccc12	38	IC50 [2]: 180 nM
O=C(O)Cc1cnc(C(=O)c2ccc(C(=O)Nc3ccc(Cl)c(Cl)c3)cc2)c2ccccc12	10	
O=C(O)Cc1cnc(C(=O)c2ccc(C(=O)NCCc3ccc(Cl)cc3)cc2)c2ccccc12	7.8	
CC(C)(C(=O)O)c1cnc(C(=O)c2ccc(C(=O)NCCc3ccc(Cl)cc3)cc2)c2ccccc12	200	
O=C(O)COc1cnc(C(=O)c2ccc(C(=O)NCCc3ccc(Cl)cc3)cc2)c2ccccc12	25	
